KCNQ1 pot: potentiates or activates the human KCNQ1 potassium channel; B-score at 10 µM; 0.35% of 310,000 active; P51787; CHO-K1 KCNQ1, thallium flux FluxOR fluorescence; active compounds read high; AID 2648;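 active means fluorescence ratio B-score, a plate-corrected score, at least three library SD, with initial intensity B-score within 5 SD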
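Assay system: stable KCNQ1 CHO-K1 line; medium: assay buffer, equal DMSO in all wells; timing: 90 min dye loading and 20 min compound exposure, both at room temperature; technique: kinetic FluxOR thallium fluorescence, 10-s 1-Hz baseline, 110-s post-stimulus read; read-out basis: B score of baseline-normalized fluorescence ratio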
KCC2 mod: modulates chloride dependent transport by human KCC2; KCC2 cells, thallium flux FluoZin-2 fluorescence; B-score of Tl+ flux slope (higher = more flux/activation; lower = inhibition) at 10 µM; 2.2% of 190,000 active; AID 1456;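 active means thallium flux slope and its plate-corrected score both differing from the plate sample mean at a set confidence after two filtering rounds, in either direction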;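 further: slope of fluorescence scaled to starting intensity during 10 to 20 s after thallium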
Target sequence (Q9H2X9 whole entry, looked up): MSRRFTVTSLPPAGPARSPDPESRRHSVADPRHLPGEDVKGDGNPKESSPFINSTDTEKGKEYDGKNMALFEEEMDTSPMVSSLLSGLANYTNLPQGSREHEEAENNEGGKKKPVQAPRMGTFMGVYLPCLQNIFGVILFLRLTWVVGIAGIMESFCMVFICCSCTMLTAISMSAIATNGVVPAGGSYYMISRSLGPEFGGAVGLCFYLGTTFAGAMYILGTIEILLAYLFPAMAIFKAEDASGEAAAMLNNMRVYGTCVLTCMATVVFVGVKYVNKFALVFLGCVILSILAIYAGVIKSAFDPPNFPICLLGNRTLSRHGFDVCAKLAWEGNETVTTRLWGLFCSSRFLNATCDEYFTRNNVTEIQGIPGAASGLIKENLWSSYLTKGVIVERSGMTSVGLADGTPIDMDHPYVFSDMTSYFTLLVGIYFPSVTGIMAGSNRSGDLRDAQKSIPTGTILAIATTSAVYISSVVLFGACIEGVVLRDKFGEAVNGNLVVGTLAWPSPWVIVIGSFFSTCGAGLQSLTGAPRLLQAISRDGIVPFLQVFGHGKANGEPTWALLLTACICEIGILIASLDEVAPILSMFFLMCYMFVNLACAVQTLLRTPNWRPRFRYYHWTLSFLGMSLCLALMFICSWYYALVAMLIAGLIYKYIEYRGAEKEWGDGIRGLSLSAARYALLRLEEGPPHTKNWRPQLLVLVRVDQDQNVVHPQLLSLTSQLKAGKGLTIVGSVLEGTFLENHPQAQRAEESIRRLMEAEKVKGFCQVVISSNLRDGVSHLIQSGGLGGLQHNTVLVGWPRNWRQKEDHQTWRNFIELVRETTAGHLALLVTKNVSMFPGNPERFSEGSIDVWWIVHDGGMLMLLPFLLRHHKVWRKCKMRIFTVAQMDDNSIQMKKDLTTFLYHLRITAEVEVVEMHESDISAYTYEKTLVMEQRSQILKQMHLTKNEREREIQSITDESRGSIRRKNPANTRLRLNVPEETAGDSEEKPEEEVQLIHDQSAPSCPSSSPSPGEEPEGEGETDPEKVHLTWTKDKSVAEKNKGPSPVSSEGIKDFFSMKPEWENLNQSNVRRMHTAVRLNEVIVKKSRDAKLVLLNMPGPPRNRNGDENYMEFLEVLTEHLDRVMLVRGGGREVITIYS
KCNK3 block: human KCNK3 channel inhibition, primary screen; O14649; CHO-KCNK3 thallium flux, FluxOR fluorescence; active compounds read low; B-score at 10 µM; 0.84% of 340,000 active;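 active means B-score under library mean minus 4 SD, starting fluorescence ratio at most library mean plus 5 SD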;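 further: more negative B-score means stronger inhibition of thallium flux through KCNK3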
hERG protect: compounds protecting human hERG from proarrhythmic drug block; activation (rescue from dofetilide block), less the hit threshold, % at 10 µM; 0.51% of 310,000 active; CHO-hERG, FluxOR thallium flux, dofetilide IC70 present; AID 1511; Q12809;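 active means activation above the mean of controls blocked by dofetilide plus 5 SD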;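 further: thallium influx through hERG after potassium depolarization seen as dye fluorescence rise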
KCNQ1 block: blocks the human KCNQ1 potassium channel. P51787. CHO-K1 KCNQ1, FluxOR thallium flux fluorescence; active compounds read high. B-score at 10 µM. 1.3% of 310,000 active;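 active means compounds whose thallium flux B-score, printed positive for inhibition, exceeds three library SD while starting fluorescence stays within three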;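 further: channel opened by potassium depolarization with thallium stimulus after 20 min compound exposure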
KCNK9 inh: inhibitors of human KCNK9 two-pore domain potassium channel | 1.2% of 310,000 active | Q9NPC2 | HEK293 KCNK9, FluxOR thallium flux fluorescence; active compounds read low | B-score at 10 µM | AID 488922;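 active means ratio B-score over 3 SD below the library mean, with starting fluorescence within 5 SD of its mean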;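 further: negative B-score means less thallium flux so channel inhibition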
KCNK3 confirm: human KCNK3 channel inhibition, confirmation assay; ratio percent of control, % at 10 µM; shares compounds with KCNK3 block; CHO-KCNK3 thallium flux, FluxOR fluorescence; 0% buffer, 100% carvedilol maximal block; 99% of 2,400 active;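 active means ratio percent of control, averaged over triplicates, above buffer control mean plus 5 SD, cut at about 64% in these data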;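 further: ratio is the fluorescence rise from min to max over baseline after thallium stimulus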
KCNK3 noninduced: KCNK3 inhibitor counter-screen hit in non-induced cells. shares compounds with KCNK3 block. non-induced KCNK3 parental cells, FluxOR thallium flux; active compounds read low. thallium flux ratio (lower = more inhibition) at 10 µM. 40% of 2,400 active. AID 651747;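 active means thallium flux ratio, averaged over three wells, more than 5 SD below the buffer control mean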;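 further: host cells are CHO cells without KCNK3 induction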
Of the large screens only hits and unclear results are named; the others gave an inactive call (follow-up assays come after a bar, where shown). A selection: hits, their analogues and other compounds. The true share with any hit is near 4.1%.

CCOC(=O)c1c(-c2ccc(Cl)cc2)csc1NC(=O)CNCc1ccco1	none (no result: KCC2 mod)
COc1cc(C(=O)Nc2cccc(-c3nnc(-c4ccco4)o3)c2)ccc1OC(C)=O	KCNK3 block -9.5 | KCNK3 confirm 113 | KCNK3 noninduced inactive
Cc1c(OC(C(=O)O)c2ccccc2)ccc2c(-c3ccccc3)cc(=O)oc12 (stereo not drawn)	none
CCCOC(=O)CCNc1n[nH]c(=O)[nH]c1=O	none
Cc1cc(C)cc(C(=O)O/N=C(\N)c2ccc(Br)cc2)c1	none
CC(OC(=O)c1ccc(S(=O)(=O)N(C)C)cc1)C(=O)Nc1ccc(Cl)cn1 (stereo not drawn)	none
Cc1cccc(NC(=O)c2ccc(N(C)C3CCCCC3)c([N+](=O)[O-])c2)n1	KCNK3 block -11.2 (no result: KCC2 mod) | KCNK3 confirm 128.0 | KCNK3 noninduced 0.123
CCOC(=O)c1ccc(NC(=O)CSc2nc(NC(=O)c3ccccc3)c3c(C)c(C)oc3n2)cc1	none
NN=C1c2ccccc2C(=O)C1C(=O)C(c1ccccc1)c1ccccc1 (stereo not drawn)	KCNK3 block -14 (no result: KCNQ1 pot, KCC2 mod, hERG protect, KCNQ1 block, KCNK9 inh) | KCNK3 confirm 138 | KCNK3 noninduced 0.097
CCCC(C(=O)NCCC(C)C)N(Cc1ccc(F)cc1)C(=O)c1snc(C(N)=O)c1N (stereo not drawn)	none (no result: KCC2 mod)
Cc1ccc(OCCn2c(C)c(/C=N/n3cnnc3)c3ccccc32)cc1	none
Nc1c(C(=O)CSc2nnc(COc3ccc(Cl)cc3)o2)c(=O)[nH]c(=O)n1C1CC1	none (no result: KCNQ1 pot, KCC2 mod, hERG protect, KCNQ1 block, KCNK9 inh)
N#CC1=C(N)NC(SCC(=O)Nc2ccccc2)=C(C#N)C12CCCCC2	KCNK3 block -9.5 (no result: KCC2 mod) | KCNK3 confirm 106 | KCNK3 noninduced 0.14
Cc1ccc(C(=O)Nc2cccc(NC(=O)c3cccs3)c2)c(C)c1	KCNK3 block -11, KCNK9 inh -7 (no result: KCC2 mod) | KCNK3 confirm 85 | KCNK3 noninduced inactive
O=C(Nc1cccc(NC(=O)c2cccs2)c1)c1cccnc1	KCNK3 block -9.3 | KCNK3 confirm 89 | KCNK3 noninduced inactive
Cc1nonc1C1CCCN1Cc1cn[nH]c1-c1ccc(-c2ccccc2)cc1 (stereo not drawn)	KCNK3 block -8.89, KCNK9 inh -7.03 | KCNK3 confirm 102.3 | KCNK3 noninduced inactive
CC(=O)c1ccc(NC(=S)Nc2ccn(Cc3ccc(Br)cc3)n2)cc1	none
CCOC(=O)c1c(NC(=O)c2cccs2)sc(C)c1CC	KCNK3 block -9.8, KCNK9 inh -7.5 (no result: KCC2 mod) | KCNK3 confirm 119 | KCNK3 noninduced inactive
O=C(Nc1cccnc1)c1cc(-c2cccnc2)nc2ccc(Br)cc12	KCNK3 block -13, KCNK9 inh -7.7 | KCNK3 confirm 124 | KCNK3 noninduced 0.12
COc1ccccc1C(C#N)c1cccc(Cl)n1 (stereo not drawn)	none (no result: KCC2 mod)
CCOc1cc(C2C(C(=O)OC)=C(C)N=C3SC(C)C(=O)N32)ccc1OC(C)=O (stereo not drawn)	none
CC(C)=CCC/C(C)=C/CC/C(C)=C/COc1ccc2ccc(=O)oc2c1	none (no result: KCNQ1 pot, KCC2 mod, hERG protect, KCNQ1 block, KCNK9 inh)
CC(Cl)C(=O)NN=C(c1ccccc1)c1ccccc1 (stereo not drawn)	KCNK3 block -8.9 | KCNK3 confirm 94 | KCNK3 noninduced inactive
CC(=O)NC1=NN(C(C)=O)C(C)(c2ccccc2)S1 (stereo not drawn)	none (no result: KCC2 mod)
O=C(Nc1ccccc1N1CCN(c2ccccc2)CC1)c1ccccc1	KCNK3 block -9.5 | KCNK3 confirm 113 | KCNK3 noninduced 0.13
O=C(Nc1ccccc1N1CCCCC1)c1ccc(OC(F)F)cc1	KCNK3 block -12, KCNK9 inh -7.3 (no result: KCC2 mod) | KCNK3 confirm 92 | KCNK3 noninduced inactive
CC(Oc1cccc(Cl)c1)C(=O)Nc1ccccc1N1CCCC1 (stereo not drawn)	KCNK3 block -8.8 (no result: KCC2 mod) | KCNK3 confirm 124 | KCNK3 noninduced inactive
Cc1noc(C)c1CSc1ccccc1C(=O)N(C)CC(=O)Nc1cccc(F)c1	none (no result: KCC2 mod)
